Reference: ChEMBL document CHEMBL1122608, “Nitrogen bridgehead compounds. 44. New antiallergic 4H-pyrido[1,2-a]pyrimidin-4-ones. 4” (1984)

How the values were obtained:
Rattus norvegicus [1] = experiment: Antiallergic activity by passive cutaneous anaphylaxis test after intravenous administration.; format: functional; details: read-out: ID50 (the source's name)
Method in brief: (§1)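 Adult female Sprague-Dawley rats (200 g, five per group) sensitized intradermally at two sites with rat reaginic anti-ovalbumin serum; after 48 h, challenged with chicken ovalbumin 20 mg/kg plus Evans blue 40 mg/kg. Compound iv at 32, 3.2, 0.32 µmol/kg at challenge. Dermal bluing area measured 30 min later; ≥3 doses, ID50 from dose-response regression; Student's t test.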

Rattus norvegicus [2] = experiment: Inhibition of histamine release by 50% in rats after intra peritoneal administration; format: functional
Method in brief: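 Male Sprague-Dawley rats (~250 g, six per group) passively sensitized ip with anti-ovalbumin reaginic serum, challenged 4 h later with ip ovalbumin 1 mg/rat; compound ip 30 s before antigen, ≥3 doses. Peritoneal fluid taken 3 min post-challenge, centrifuged at 150 g; histamine in supernatant measured fluorometrically (autoanalyzer). ID50 from dose-response regression curve; Student's t test.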

Rattus norvegicus [3] = experiment: Inhibition of Evans blue extravasation by 50% in rats after intra peritoneal administration; format: functional
Method in brief: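 Male Sprague-Dawley rats (~250 g, six per group) sensitized ip with 1 mL anti-ovalbumin reaginic serum; 4 h later Evans blue iv, then ovalbumin 1 mg/rat ip in Tris buffer. Compound ip 30 s before challenge, ≥3 doses. Peritoneal fluid collected at 3 min; extravasated dye read at 615 nm. ID50 from dose-response regression; Student's t test.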

Rattus norvegicus [4] = experiment: Antiallergic activity was evaluated by passive cutaneous anaphylaxis test after intra venous administration; insoluble; format: functional, organism-based; method in brief: as §1

Compound | ED50 (Rattus norvegicus [1]) [µmol/kg] | further results
C[C@H]1CC/C(=N\Nc2ccccc2)c2ncc(C(=O)O)c(=O)n21 | 0.3 | ID50 (Rattus norvegicus [2]): 1 nmol/kg; ID50 (Rattus norvegicus [3]): 5 nmol/kg
Cc1cccc(/N=C/C2=C3NC=C(C(=O)O)C(=O)N3[C@H](C)CC2)c1 | 66.9 | 
Cc1cccc(/N=C/C2=C3NC=C(C(=O)O)C(=O)N3C(C)CC2)c1 (centres undefined) | 0.8 | ID50 (Rattus norvegicus [2]): 2 nmol/kg; ID50 (Rattus norvegicus [3]): 130 nmol/kg
CC1CC/C(=N\Nc2ccccc2)c2ncc(/C=C/C(=O)O)c(=O)n21 (centres undefined) | 0.27 | 
CC1CCN2C(=O)C(C(=O)O)=CNC2=C1/C=N/c1ccccc1 (centres undefined) |  | ID50 (Rattus norvegicus [4]): Insoluble
CC1CCC(/C=N/c2cccc(C(=O)O)c2)=C2NC=CC(=O)N21 (centres undefined) | > 100 | 
O=C(O)C1=CNC2=C(/C=N/c3ccccc3C(=O)O)CCCCN2C1=O | 68.7 | 
CCOc1ccc(/N=C/C2=C3NC=C(C(=O)O)C(=O)N3C(C)CC2)cc1 (centres undefined) | 8.96 | 
CC1CCCc2ncc(C(=O)O)c(=O)n21 (centres undefined) | 240 | 
CCOC(=O)C1=CNC2=C(/C=N/c3cccc(C(=O)O)c3)CCC(C)N2C1=O (centres undefined) | 100 | 
COc1ccc(/N=C/C2=C3NC=C(C(=O)O)C(=O)N3C(C)CC2)cc1 (centres undefined) |  | ID50 (Rattus norvegicus [4]): Insoluble
CC1CCC(/C=N/c2cccc(Cl)c2)=C2NC=C(C(=O)O)C(=O)N21 (centres undefined) |  | ID50 (Rattus norvegicus [4]): Insoluble
CC1CCC(/C=N/c2ccc(C(F)(F)F)cc2)=C2NC=C(C(=O)O)C(=O)N21 (centres undefined) | > 100 | 
CC1CCC(/C=N/c2ccc(Br)cc2)=C2NC=C(C(=O)O)C(=O)N21 (centres undefined) |  | ID50 (Rattus norvegicus [4]): Insoluble
CC1CCC(/C=N/c2cccnc2)=C2NC=C(C(=O)O)C(=O)N21 (centres undefined) | 2.4 | ID50 (Rattus norvegicus [2]): 100 nmol/kg; ID50 (Rattus norvegicus [3]): 360 nmol/kg
O=C(O)c1cnc2n(c1=O)CCCC/C2=N\Nc1ccccc1 | 14.4 | 
CC1CC(/C=N/c2ccccc2C(=O)O)=C2NC=C(C(=O)O)C(=O)N2C1 (centres undefined) | 48.1 | 
CC1CCC(/C=N/c2ccccc2)=C2NC=C(C(=O)O)C(=O)N21 (centres undefined) |  | ID50 (Rattus norvegicus [4]): Insoluble
C[C@H]1CC/C(=N\Nc2ccccc2)c2ncc(/C=C/C(=O)O)c(=O)n21 | 0.15 | 
CC1CCC(/C=N/c2ccccc2O)=C2NC=C(C(=O)O)C(=O)N21 (centres undefined) | 4.11 | 
CC1CCC(/C=N/c2ccccc2F)=C2NC=C(C(=O)O)C(=O)N21 (centres undefined) | 14.5 | 
CCOC(=O)C1=CNC2=C(/C=N/c3ccccc3)CCC(C)N2C1=O (centres undefined) |  | ID50 (Rattus norvegicus [4]): Insoluble
Cc1nc2n(c(=O)c1/C=C/C(=O)O)C(C)CC/C2=N\Nc1ccccc1 (centres undefined) | 0.29 | 
CCOC(=O)C1=CNC2=C(/C=N/c3ccc(C(=O)O)cc3)CCC(C)N2C1=O (centres undefined) | 67.1 | 

Compound | ED50 (Rattus norvegicus [1]) [µmol/kg] | further results
C[C@@H]1CC/C(=N\Nc2ccccc2)c2ncc(/C=C/C(=O)O)c(=O)n21 | > 100 | 
O=C(O)C1=CNC2=C(/C=N/c3ccccc3C(=O)O)CCCN2C1=O | 22.9 | 
CC1CCC(/C=N/c2ccc(C(=O)O)cc2)=C2NC=CC(=O)N21 (centres undefined) | > 100 | 
CC1CCC(/C=N/c2ccc3ccccc3c2)=C2NC=C(C(=O)O)C(=O)N21 (centres undefined) |  | ID50 (Rattus norvegicus [4]): Insoluble
CC1CCN2C(=O)C(C(=O)O)=CNC2=C1/C=N/c1ccccc1C(=O)O (centres undefined) | 100 | 
C[C@@H]1CC/C(=N\Nc2ccccc2)c2ncc(C(=O)O)c(=O)n21 | 54.8 | 
CC1CCC(/C=N/c2cccc(Br)c2)=C2NC=C(C(=O)O)C(=O)N21 (centres undefined) |  | ID50 (Rattus norvegicus [4]): Insoluble
CC1CCC(/C=N/c2ccccc2)=C2NC(c3ccccc3)=C(/C=C/C(=O)O)C(=O)N21 (centres undefined) |  | ID50 (Rattus norvegicus [4]): Insoluble
CCOC(=O)C1=CNC2=C(/C=N/c3ccccc3C(=O)O)CCC(C)N2C1=O (centres undefined) | 24.8 | 
CC1CCC(/C=N/c2ccc(Cl)cc2)=C2NC=C(C(=O)O)C(=O)N21 (centres undefined) |  | ID50 (Rattus norvegicus [4]): Insoluble
O=C([O-])c1cc(=O)c2c(OCC(O)COc3cccc4oc(C(=O)[O-])cc(=O)c34)cccc2o1.[Na+].[Na+] [CROMOLYN SODIUM] | 1 | ID50 (Rattus norvegicus [2]): 16 nmol/kg; ID50 (Rattus norvegicus [3]): 55 nmol/kg
CC(=O)c1ccc(/N=C/C2=C3NC=C(C(=O)O)C(=O)N3C(C)CC2)cc1 (centres undefined) | 0.75 | 
CCOc1cccc(/N=C/C2=C3NC=C(C(=O)O)C(=O)N3C(C)CC2)c1 (centres undefined) |  | ID50 (Rattus norvegicus [4]): Insoluble
Cc1cccc(/N=C/C2=C3NC=C(C(=O)O)C(=O)N3[C@@H](C)CC2)c1 | 0.02 | 
Cc1ccc(/N=C/C2=C3NC=C(C(=O)O)C(=O)N3C(C)CC2)cc1 (centres undefined) | 3.6 | 
CC1CCC(/C=N/c2ccc(O)cc2)=C2NC=C(C(=O)O)C(=O)N21 (centres undefined) | 1.2 | 
CC1CCC(/C=N/c2ccc(CC(=O)O)cc2)=C2NC=C(C(=O)O)C(=O)N21 (centres undefined) | 5.8 | ID50 (Rattus norvegicus [2]): 110 nmol/kg; ID50 (Rattus norvegicus [3]): 280 nmol/kg
O=C(O)C1=CNC2=C(/C=N/c3ccccc3)CCN2C1=O | 15.4 | 
CC1CCC(=NNc2ccccc2)c2ncc(C(=O)O)c(=O)n21 (centres undefined) | 0.6 | 
CC1CCC(/C=N/c2ccc([N+](=O)[O-])cc2)=C2NC=C(C(=O)O)C(=O)N21 (centres undefined) |  | ID50 (Rattus norvegicus [4]): Insoluble
CC1CCC(/C=N/c2ccc(F)cc2)=C2NC=C(C(=O)O)C(=O)N21 (centres undefined) | 10.6 | 
CC1CCC(/C=N/c2ccccc2C(=O)O)=C2NC=C(C(=O)O)C(=O)N21 (centres undefined) | 1.11 | ID50 (Rattus norvegicus [2]): 10 nmol/kg; ID50 (Rattus norvegicus [3]): 140 nmol/kg
CC1CC(/C=N/c2ccccc2)=C2NC=C(C(=O)O)C(=O)N21 (centres undefined) | 20.2 | 
